In ChEMBL document CHEMBL4616723, “Discovery of Antibacterials That Inhibit Bacterial RNA Polymerase Interactions with Sigma Factors” (J Med Chem, 2020):
Converted amounts (≈) assume the structure as drawn. The source made the active and inactive calls. The calls are words filed in the database; no cut-off is given here.

Columns and labels:
Streptococcus pneumoniae [1] = assay: Antibacterial activity against Streptococcus pneumoniae ATCC 49619 assessed as reduction in pneumolysin release at 0.25 to 0.5 times MIC incubated for 16 to 20 hrs by Western blot analysis; assay type: functional, organism-based
Method in brief: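 Overnight static culture in brain–heart infusion broth, with or without serially diluted compound; rifampicin and ceftriaxone controls at twofold dilutions from 2 to 0.002 μg/mL; untreated control. […] Western blot probed with rabbit polyclonal anti-pneumolysin (1:1000) and HRP anti-rabbit secondary, ECL chemiluminescence; band intensity normalized to untreated control.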

Pseudomonas aeruginosa = assay: Antibacterial activity against Pseudomonas aeruginosa ATCC 27853 after 20 hrs by CLSI based-broth microdilution method; assay type: functional; conditions: ATCC 27853, 20 h
Streptococcus pneumoniae [2] = assay: Bacteriostatic activity against Streptococcus pneumoniae ATCC 49619 assessed as decrease in bacterial growth at 4 to 16 times MIC measured over 6 hrs by time kill assay relative to control; assay type: functional
[3] = tested on: Staphylococcus epidermidis; assay: Antibacterial activity against Staphylococcus epidermidis ATCC 12228 after 20 hrs by CLSI based-broth microdilution method; assay type: functional; conditions: ATCC 12228, 20 h
Acinetobacter baumannii = assay: Antibacterial activity against Acinetobacter baumannii ATCC 19606 after 20 hrs by CLSI based-broth microdilution method; assay type: functional; conditions: ATCC 19606 = CIP 70.34 = JCM 6841, 20 h
[4] = tested on: Staphylococcus saprophyticus; assay: Antibacterial activity against Staphylococcus saprophyticus ATCC 15305 after 20 hrs by CLSI based-broth microdilution method; assay type: functional; conditions: subsp. saprophyticus ATCC 15305, 20 h
Streptococcus pneumoniae [5] = assay: Bacteriostatic activity against Streptococcus pneumoniae ATCC 49619 at 1 times MIC measured over 6 hrs by time kill assay; assay type: functional, organism-based
Bacillus subtilis [6] = assay: Inhibition of RNAP subunit beta' interaction with sigma factor A assessed as RNAP delocalization from nucleoid at 0.5 times MIC incubated for 15 mins by confocal microscopy
Enterococcus faecalis = assay: Antibacterial activity against Enterococcus faecalis ATCC 19433 after 20 hrs by CLSI based-broth microdilution method; assay type: functional; conditions: ATCC 19433, 20 h
HepG2 = assay: Cytotoxicity against human HepG2 cells after 48 to 72 hrs by MTT assay; assay type: cell-based
Streptococcus agalactiae [7] = assay: Bactericidal activity against Streptococcus agalactiae ATCC 12386 assessed as decrease in CFU count at 16 times MIC measured over 6 hrs by time kill assay; assay type: functional, organism-based
Staphylococcus aureus [8] = assay: Antibacterial activity against Staphylococcus aureus ATCC 25923 after 20 hrs by CLSI based-broth microdilution method; assay type: functional; conditions: ATCC 25923, 20 h
Staphylococcus aureus [9] = assay: Effect on total protein level in Staphylococcus aureus ATCC 29213 at 1/4 to 1/8 times MIC; assay type: functional, organism-based
Staphylococcus aureus [10] = assay: Effect on total DNA level in Staphylococcus aureus ATCC 29213 at 1/4 to 1/8 times MIC by fluorimetric method; assay type: functional, organism-based
Enterobacter cloacae = assay: Antibacterial activity against Enterobacter cloacae ATCC 13047 after 20 hrs by CLSI based-broth microdilution method; assay type: functional; conditions: subsp. cloacae ATCC 13047, 20 h
Streptococcus pneumoniae [11] = assay: Antibacterial activity against Streptococcus pneumoniae ATCC 49619 assessed as reduction in bacterial ATP production at 0.25 to 16 times MIC measured up to 6 hrs by BacTiter-Glo assay; assay type: functional, organism-based
Method in brief: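 Log-phase S. pneumoniae, about 1.5 × 10^6 CFU/mL in BHI containing compound at several concentrations, untreated control included; grown at 37 °C, 200 rpm, 5% CO2; samples taken at 0, 2, 4 and 6 h; ATP measured by BacTiter-Glo luminescence; triplicate.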

Streptococcus pneumoniae [12] = assay: Bactericidal activity against Streptococcus pneumoniae ATCC 49619 at 4 to 16 times MIC measured over 6 hrs by time kill assay; assay type: functional, organism-based
Streptococcus agalactiae [13] = assay: Bacteriostatic activity against Streptococcus agalactiae ATCC 12386 at 16 times MIC measured over 6 hrs by time kill assay; assay type: functional, organism-based
Staphylococcus aureus [14] = assay: Antibacterial activity against Staphylococcus aureus ATCC 29213 after 20 hrs by CLSI based-broth microdilution method; assay type: functional; conditions: ATCC 29213, 20 h
[15] = Therapeutic index, ratio of CC50 for human HepG2 cells to MIC for Streptococcus pneumoniae ATCC 49619; assay type: toxicity; conditions: read-out: TI
Klebsiella pneumoniae = assay: Antibacterial activity against Klebsiella pneumoniae ATCC 700603 after 20 hrs by CLSI based-broth microdilution method; assay type: functional; conditions: ATCC 700603, 20 h
[16] = Therapeutic index, ratio of CC50 for human A549 cells to MIC for Streptococcus pneumoniae ATCC 49619; assay type: toxicity; conditions: read-out: TI
Bacillus subtilis [17] = assay: Inhibition of RNAP subunit beta' interaction with sigma factor A assessed as diffusion of RNAP into cytosolic region at 1 to 2 times MIC incubated for 15 mins by confocal microscopy
Streptococcus pyogenes = assay: Antibacterial activity against Streptococcus pyogenes ATCC 19615 after 20 hrs by CLSI based-broth microdilution method; assay type: functional; conditions: ATCC 19615, 20 h
[18] = Inhibition of Escherichia coli RNAP/sigma-70 protein-protein interaction assessed as reduction in RNA synthesis preincubated for 10 mins followed by sigma-70/DNA template/AGU/ApU/alpha [32P]GTP addition and measured after 10 mins by phosphorimaging analysis
Streptococcus agalactiae [19] = assay: Antibacterial activity against Streptococcus agalactiae ATCC 12386 after 20 hrs by CLSI based-broth microdilution method; assay type: functional; conditions: ATCC 12386, 20 h
Escherichia coli = assay: Antibacterial activity against Escherichia coli ATCC 25922 after 20 hrs by CLSI based-broth microdilution method; assay type: functional; conditions: ATCC 25922, 20 h
A549 = assay: Cytotoxicity against human A549 cells after 48 to 72 hrs by MTT assay; assay type: cell-based
Staphylococcus aureus [20] = assay: Bacteriostatic activity against Staphylococcus aureus ATCC 25923 at 16 times MIC measured over 6 hrs by time kill assay; assay type: functional, organism-based
Staphylococcus aureus [21] = assay: Bactericidal activity against Staphylococcus aureus ATCC 25923 assessed as decrease in CFU count at 16 times MIC measured over 6 hrs by time kill assay; assay type: functional, organism-based
Staphylococcus aureus [22] = assay: Effect on total RNA level in Staphylococcus aureus ATCC 29213 at 1/4 to 1/8 times MIC by fluorimetric method; assay type: functional

O=C(O)c1ccc(Cl)cc1NCc1ccc(Sc2ccc(Cl)c(Cl)c2)c([N+](=O)[O-])c1
Activity (Streptococcus pneumoniae [1]): Active
MIC (Pseudomonas aeruginosa): > 256 µg/mL
log(activity) (Streptococcus pneumoniae [2]): 2
MIC [3]: 2 µg/mL (≈ 4.13 µM)
MIC (Acinetobacter baumannii): > 256 µg/mL
MIC [4]: 2 µg/mL (≈ 4.13 µM)
Activity (Streptococcus pneumoniae [5]): Active
inhibition (Bacillus subtilis [6]): Active
MIC (Enterococcus faecalis): 4 µg/mL (≈ 8.27 µM)
CC50 (HepG2): 74.4 µM
Activity (Streptococcus agalactiae [7]): inactive
MIC (Staphylococcus aureus [8]): 4 µg/mL (≈ 8.27 µM)
Activity (Staphylococcus aureus [9]): Active
Activity (Staphylococcus aureus [10]): inactive
MIC (Enterobacter cloacae): > 256 µg/mL
Activity (Streptococcus pneumoniae [11]): Active
Activity (Streptococcus pneumoniae [12]): inactive
Activity (Streptococcus agalactiae [13]): Active
MIC (Staphylococcus aureus [14]): 4 µg/mL (≈ 8.27 µM)
selectivity ratio [15]: 36
MIC (Klebsiella pneumoniae): > 256 µg/mL
selectivity ratio [16]: 37
inhibition (Bacillus subtilis [17]): Active
MIC (Streptococcus pyogenes): 1 µg/mL (≈ 2.07 µM)
IC50 [18]: 6.8 µM
MIC (Streptococcus agalactiae [19]): 2 µg/mL (≈ 4.13 µM)
MIC (Escherichia coli): > 256 µg/mL
CC50 (A549): 75.7 µM
Activity (Staphylococcus aureus [20]): Active
Activity (Staphylococcus aureus [21]): inactive
Activity (Staphylococcus aureus [22]): Active
